Activity and Ki data for three compounds are collected here from ChEMBL document CHEMBL3745596, “Chlorophenoxy aminoalkyl derivatives as histamine H(3)R ligands and antiseizure agents” (Bioorg Med Chem, 2016).

Activity calls are given as the source filed them.

The subject of data set [1] is Mus musculus. Put plainly: Anticonvulsant activity in CF1 albino mouse assessed as protection against maximal electroshock-induced seizure at 30 mg/kg, ip after 0.5 hrs. It is filed as functional, organism-based. The method, boiled down: (§1)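 Male CF-1 mice dosed ip as suspension in 0.5% methylcellulose. Corneal electrodes deliver 60 Hz alternating current, 50 mA for […], after a drop of 0.5% tetracaine HCl in 0.9% NaCl per eye. Protection means abolition of hindlimb tonic extension; scored as protected/tested, or ED50 with 95% confidence interval.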

Data set [2] relates to Mus musculus. Put plainly: Anticonvulsant activity in CF1 albino mouse assessed as protection against maximal electroshock-induced seizure at 100 mg/kg, ip after 4 hrs. The format is functional, organism-based. The method, boiled down: as §1
On the technique in general: The maximal electroshock test induces tonic seizures with an electrical stimulus.

Data set [3] relates to Mus musculus. Briefly: Anticonvulsant activity in CF1 albino mouse assessed as protection against 6 Hz-psychomotor-induced seizure at 50 mg/kg, ip after 0.25 hrs. It is filed as functional, organism-based. An outline of the steps:
(§2)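 Male CF-1 mice, ip suspension in 0.5% methylcellulose. Corneal stimulation 0.2 ms monopolar rectangular pulses at 6 Hz, 32 mA for 3 s via constant-current device; mice without minimal clonic phase seizure counted protected. Groups of four; read at 0.25, 0.5, 1, 2, 4 h; result as protected/tested.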

Data set [4] has as its system Mus musculus. Put plainly: Anticonvulsant activity in CF1 albino mouse assessed as protection against maximal electroshock-induced seizure at 3 mg/kg, ip after 0.5 hrs. The format is functional, organism-based. An outline of the steps:
as §1

For data set [5], the system named is Rattus norvegicus. Put plainly: Anticonvulsant activity in Sprague-Dawley rat assessed as protection against maximal electroshock-induced seizure at 30 mg/kg, po. It is filed as functional.
Data set [6] deals with Mus musculus. Put plainly: Neurotoxicity in CF1 albino mouse assessed as unable to grasp rotarod and death at 100 mg/kg, ip after 0.5 hrs by rotarod test. The following applies: in vivo. It is filed as toxicity, organism-based. An outline of the steps: (§3)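 Male albino CF-1 mice dosed ip with compound suspended in 0.5% methylcellulose, then placed on a 1-inch knurled plastic rod turning at 6 rpm. A fall three times within 1 min counted as neurotoxicity. Observations were made at 0.5 h and 4 h after dosing. Result given as animals showing toxicity per animals tested, with the kind of toxicity recorded.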
On the technique in general: Falling from the rotarod earlier than controls is read as motor impairment.

For data set [7], the system named is Mus musculus. Briefly: Neurotoxicity in CF1 albino mouse at 50 mg/kg, ip after 4 hrs by rotarod test. It is filed as toxicity, organism-based. The settings on record: in vivo. An outline of the steps: (§4)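 Rotarod neurotoxicity in male albino CF-1 mice dosed ip with compound suspended in 0.5% methylcellulose. Animal placed on a 1 inch diameter knurled plastic rod rotating at 6 rpm. Neurotoxicity scored when the animal falls off three times within 1 min. Readout is number of animals toxic/number tested at the stated time after dosing. TD50 with 95% confidence interval from the quantitative study.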

In data set [8] the test system is Mus musculus. Put plainly: Anticonvulsant activity in CF1 albino mouse assessed as protection against maximal electroshock-induced seizure at 10 mg/kg, ip after 0.5 hrs. It is filed as functional, organism-based. The method, boiled down: as §1
In data set [9] the test system is Mus musculus. Briefly: Anticonvulsant activity in CF1 albino mouse assessed as protection against 6 Hz-psychomotor-induced seizure at 50 mg/kg, ip after 2 hrs. It is filed as functional, organism-based. The method, boiled down: as §2
The test system of data set [10] is Mus musculus. Briefly: Neurotoxicity in CF1 albino mouse at 300 mg/kg, ip after 4 hrs by rotarod test. The settings on record: in vivo. It is filed as toxicity, organism-based. The method, boiled down:
as §4

In data set [11] the test system is Mus musculus. Put plainly: Neurotoxicity in CF1 albino mouse at 30 mg/kg, ip after 4 hrs by rotarod test. It is filed as toxicity, organism-based. The settings on record: in vivo. An outline of the steps: as §4
In data set [12] the test system is Mus musculus. Briefly: Anticonvulsant activity in CF1 albino mouse assessed as protection against 6 Hz-psychomotor-induced seizure at 50 mg/kg, ip after 4 hrs. It is filed as functional, organism-based. An outline of the steps:
as §2

In data set [13] the test system is Mus musculus. Put plainly: Neurotoxicity in CF1 albino mouse at 100 mg/kg, ip after 4 hrs by rotarod test. The following applies: in vivo. The format is toxicity, organism-based. An outline of the steps:
as §4

The test system of data set [14] is Mus musculus. Briefly: Anticonvulsant activity in CF1 albino mouse assessed as protection against maximal electroshock-induced seizure at 100 mg/kg, ip after 0.5 hrs. It is filed as functional, organism-based. An outline of the steps:
as §1

Data set [15] concerns Mus musculus. Put plainly: Anticonvulsant activity in CF1 albino mouse assessed as protection against maximal electroshock-induced seizure at 30 mg/kg, ip after 4 hrs. It is filed as functional, organism-based. The method, boiled down: as §1
Data set [16] concerns Mus musculus. Put plainly: Neurotoxicity in CF1 albino mouse at 3 mg/kg, ip after 0.5 hrs by rotarod test. The format is toxicity, organism-based. The settings on record: in vivo. The method, boiled down:
as §4

Data set [17] deals with Mus musculus. Briefly: Neurotoxicity in CF1 albino mouse at 50 mg/kg, ip after 2 hrs by rotarod test. The format is toxicity, organism-based. The settings on record: in vivo. An outline of the steps:
as §4

Data set [18] relates to Mus musculus. Put plainly: Neurotoxicity in CF1 albino mouse at 50 mg/kg, ip after 0.25 hrs by rotarod test. It is filed as toxicity, organism-based. The settings on record: in vivo. The method, boiled down:
as §4

Data set [19] relates to Mus musculus. Briefly: Anticonvulsant activity in CF1 albino mouse assessed as protection against subcutaneous pentetrazole-induced seizure at 30 mg/kg, ip after 0.5 hrs. It is filed as functional, organism-based. The method, boiled down: (§5)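 Male CF-1 mice, ip in 0.5% methylcellulose; pentetrazole at CD97 (85 mg/kg) injected subcutaneously in a loose fold of neck skin. Observed 30 min; absence of even a threshold seizure (single clonic spasm lasting at least 5 s) counted as protection. Scored protected/tested, or ED50.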

Data set [20] deals with Mus musculus. Briefly: Neurotoxicity in CF1 albino mouse at 10 mg/kg, ip after 0.5 hrs by rotarod test. It is filed as toxicity, organism-based. The following applies: in vivo. An outline of the steps:
(§6)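 Rotarod neurotoxicity in male CF-1 mice dosed ip as 0.5% methylcellulose suspension: mouse placed on 1 inch knurled rod rotating at 6 rpm; toxicity when the animal falls off three times within 1 min, with other signs noted. Scored as toxic/tested at 0.5 h and 4 h.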

The next data set deals with Histamine H3 receptor (Homo sapiens, UniProt Q9Y5N1). Briefly: Displacement of [3H]-Nalpha-methylhistamine from human recombinant histamine H3 receptor expressed in HEK293 cells after 90 mins. It is filed as cell-based.
In data set [21] the test system is Mus musculus. Put plainly: Anticonvulsant activity in CF1 albino mouse assessed as protection against subcutaneous pentetrazole-induced seizure at 30 mg/kg, ip after 4 hrs. It is filed as functional, organism-based. An outline of the steps: as §5
The subject of data set [22] is Mus musculus. Briefly: Neurotoxicity in CF1 albino mouse at 30 mg/kg, ip after 0.5 hrs by rotarod test. The format is toxicity, organism-based. The following applies: in vivo. An outline of the steps: as §4
Data set [23] relates to Mus musculus. Put plainly: Neurotoxicity in CF1 albino mouse assessed as death at 300 mg/kg, ip after 0.5 hrs by rotarod test. It is filed as toxicity, organism-based. The following applies: in vivo. An outline of the steps:
as §3

Data set [24] has as its system Mus musculus. Put plainly: Neurotoxicity in CF1 albino mouse assessed as vocalization at 30 mg/kg, ip after 0.5 hrs by rotarod test. The format is toxicity, organism-based. The settings on record: in vivo. The method, boiled down: as §6
In data set [25] the test system is Mus musculus. Put plainly: Neurotoxicity in CF1 albino mouse assessed as death at 100 mg/kg, ip after 0.5 hrs by rotarod test. It is filed as toxicity, organism-based. The settings on record: in vivo. The method, boiled down:
as §3

The subject of data set [26] is Mus musculus. Put plainly: Anticonvulsant activity in CF1 albino mouse assessed as protection against subcutaneous pentetrazole-induced seizure at 100 mg/kg, ip after 0.5 hrs. The format is functional, organism-based. An outline of the steps: as §5
Data set [27] relates to Mus musculus. Put plainly: Anticonvulsant activity in CF1 albino mouse assessed as protection against subcutaneous pentetrazole-induced seizure at 100 mg/kg, ip after 4 hrs. The format is functional, organism-based. The method, boiled down: as §5
For data set [28], the system named is Rattus norvegicus. Put plainly: Anticonvulsant activity in Sprague-Dawley rat assessed as protection against pilocarpine-induced convulsive status epilepticus at 65 mg/kg, ip. The format is functional, organism-based. The method, boiled down:
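Male Sprague Dawley rats (150–180 g) dosed ip, pilocarpine 50 mg/kg ip given; compound dosed immediately at first behavioral Stage 3 seizure or 30 min later. Number protected from Racine Stage 3 or greater seizures recorded.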

In data set [29] the test system is Mus musculus. Briefly: Neurotoxicity in CF1 albino mouse assessed as death at 300 mg/kg, ip after 4 hrs by rotarod test. It is filed as toxicity, organism-based. The settings on record: in vivo. An outline of the steps:
as §3

Chain of Histamine H3 receptor (Q9Y5N1 whole entry): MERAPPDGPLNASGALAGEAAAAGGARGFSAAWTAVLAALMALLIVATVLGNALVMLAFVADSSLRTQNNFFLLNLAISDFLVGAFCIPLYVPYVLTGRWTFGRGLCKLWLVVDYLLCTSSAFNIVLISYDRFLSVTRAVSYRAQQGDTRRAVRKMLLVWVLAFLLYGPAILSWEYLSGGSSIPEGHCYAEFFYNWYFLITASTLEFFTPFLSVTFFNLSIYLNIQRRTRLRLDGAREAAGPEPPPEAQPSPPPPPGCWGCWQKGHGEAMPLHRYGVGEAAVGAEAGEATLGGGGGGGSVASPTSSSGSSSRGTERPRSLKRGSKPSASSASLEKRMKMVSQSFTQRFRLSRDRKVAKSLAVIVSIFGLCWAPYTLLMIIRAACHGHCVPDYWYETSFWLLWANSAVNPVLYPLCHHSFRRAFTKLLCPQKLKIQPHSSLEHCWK

The Ki is a dissociation constant, usually derived from enzyme kinetics or from competition with a known ligand. On to `Clc1ccc(OCCCCCCCN2CCCCCC2)cc1.O=C(O)C(=O)O`, for which the outcome in the data set on Mus musculus [1], in the data set on Mus musculus [2] and with Mus musculus [14] was Active. Moreover, the outcome in the data set with Mus musculus [3], in the data set on Mus musculus [4], with Mus musculus [8], with Mus musculus [9], in the data set with Mus musculus [12] and in the data set with Mus musculus [15] was inactive. In addition, the outcome with Mus musculus [19] and with Mus musculus [21] was inactive. The Activity in the data set on Rattus norvegicus [5] is 25%; with Mus musculus [6] it was “Toxic”; in the data set on Mus musculus [7], “Non-toxic”; in the data set on Mus musculus [10], “Non-toxic”; in the data set with Mus musculus [11] it was “Non-toxic”; with Mus musculus [13], “Non-toxic”. Moreover, the Activity result in the data set with Mus musculus [16], in the data set on Mus musculus [17], in the data set on Mus musculus [18], in the data set on Mus musculus [20] and in the data set with Mus musculus [22] was “Non-toxic” throughout. Moreover, the inhibition constant Ki on Histamine H3 receptor stood at 203 nM.

As to `CC1CCN(CCCCCOc2ccc(Cl)cc2)CC1.O=C(O)C(=O)O`, the outcome in the data set with Mus musculus [1] and in the data set with Mus musculus [15] was Active. Moreover, the Activity result is given as “Toxic” in the data set with Mus musculus [23]; “Toxic” in the data set on Mus musculus [24]; “Non-toxic” in the data set on Mus musculus [10]; “Non-toxic” in the data set with Mus musculus [11]; “Non-toxic” in the data set on Mus musculus [13]; “Toxic” in the data set on Mus musculus [25]. Further, the Activity result in the data set with Mus musculus [16] and in the data set on Mus musculus [20] was “Non-toxic” each time. Moreover, the result in the data set with Mus musculus [4], in the data set on Mus musculus [8], in the data set with Mus musculus [19] and in the data set on Mus musculus [21] was inactive. The Ki at Histamine H3 receptor worked out at 800 nM.

In the case of `Clc1cccc(OCCCCCCCN2CCCCC2)c1.O=C(O)C(=O)O`, the result with Mus musculus [26], in the data set on Mus musculus [1], in the data set with Mus musculus [2], in the data set on Mus musculus [27], with Mus musculus [14] and with Mus musculus [15] was inactive. In addition, the outcome with Mus musculus [19] and in the data set on Mus musculus [21] was inactive. In addition, the Activity entry with Mus musculus [23] was “Toxic”; in the data set on Mus musculus [29], “Non-toxic”; with Mus musculus [11] it was “Non-toxic”; in the data set on Mus musculus [13], “Non-toxic”; with Mus musculus [22], “Non-toxic”. Further, the result with Rattus norvegicus [28] was Active. At Histamine H3 receptor, the inhibitory constant (Ki) was 333 nM.
